Data as given in paper PMC2765218 (Nature biotechnology, 2009).

Tested on: mutant HTT
Assay type: cell-based, human
Conditions: GM04281 cells
Summary of the method: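 GM04281 fibroblasts (heterozygous for mutant HTT) were grown in MEM with 10% heat-inactivated FBS and plated 2 days before treatment. PNA-peptide conjugate stocks were heated 65 °C for 5 min, then added in OptiMEM; medium was replaced after 24 h and cells were harvested about 4 days later. BCA-normalised lysates ran on 5% Tris-acetate SDS-PAGE (ice bath) to separate wild-type and mutant HTT. Anti-HTT immunoblot with β-actin loading control; densitometry gave % inhibition versus control from triplicate experiments. Dose-response fit: y=100(1−x^m/(n^m+x^m)).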

selectivity (wild-type IC50/mutant IC50), HTT: 5 fold
Substance: K-GGCGGCTGTTGCTGCTGCT-K8 [3J/HTT]
